# The source made the active and inactive calls. The calls are words filed in the database; no cut-off is given here.
# Experiments:
# [1] = system: H9c2; assay: Drug efflux in rat H9c2 cells at 1 to 100 umol/L incubated for 20 mins prior to compound wash out measured after 10 mins by spectrofluorimetry; format: ADME, cell-based; settings: h9c2, 20 min
# How it was run: (§1)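 Doxorubicin in whole-cell lysates measured fluorimetrically at ex 475/em 553 nm, blank subtracted, converted to nmol/mg cell protein by calibration curve. Kinetic values fitted to Michaelis-Menten equation to obtain Vmax and Km.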
# [2] = system: MCF7; assay: Drug efflux in human MCF7 cells at 1 to 100 umol/L incubated for 20 mins prior to compound wash out measured after 10 mins by spectrofluorimetry; format: ADME, cell-based; settings: mcf7, 20 min; how it was run: as §1
# [3] = system: MCF7; assay: Cytotoxicity against human MCF7 cells assessed as LDH release at 5 umol/L after 24 hrs; format: functional, cell-based
# How it was run: (§2)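 Cells exposed 24 h to 5 μmol/L compound. Medium centrifuged 12,000 × g, 15 min; cells sonicated in 82.3 mmol/L triethanolamine phosphate-HCl pH 7.6. LDH read at 340 nm over 6 min in medium and lysate, in duplicate. Extracellular activity given as % of total; means ± SD, n = 4.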
# [4] = system: MDA-MB-231; assay: Cellular uptake in human MDA-MB-231 cells at 5 umol/L after 24 hrs by spectrofluorimetry; format: ADME, cell-based; settings: mda-mb-231, 24 h, 5 µM
# How it was run: (§3)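 Cells exposed 24 h to 5 μmol/L drug. Doxorubicin in whole-cell lysates read fluorimetrically at ex 475/em 553 nm, cell-free blank subtracted. Converted to nmol/mg cell protein via calibration curve. Duplicate measurements; means ± SD, n = 3.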
# [5] = system: H9c2; assay: Antioxidant activity in rat H9c2 cells assessed as intracellular ROS level at 5 umol/L after 24 hrs by DCFDA-AM staining-based spectrofluorimetry; format: functional, cell-based
# How it was run: (§4)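 Cells rinsed in PBS, loaded with 10 μmol/L DCFDA-AM for 10 min at 37°C, washed, resuspended in PBS. DCFH fluorescence read at ex 490/em 530 nm, cell-free blank subtracted, converted to nmol/mg cell protein by titration curve. Means ± SD; ANOVA with Tukey's test.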
# [6] = system: H9c2; assay: Cellular uptake in rat H9c2 cells at 5 umol/L after 24 hrs by spectrofluorimetry; format: ADME, cell-based; settings: h9c2, 24 h, 5 µM; how it was run: as §3
# [7] = system: MDA-MB-231; assay: Antioxidant activity in human MDA-MB-231 cells assessed as intracellular ROS level at 5 umol/L after 24 hrs by DCFDA-AM staining-based spectrofluorimetry; format: functional, cell-based; how it was run: as §4
# [8] = system: MDA-MB-231; assay: Cytotoxicity against human MDA-MB-231 cells assessed as LDH release at 5 umol/L after 24 hrs; format: functional, cell-based; how it was run: as §2
# [9] = system: MCF7; assay: Cellular uptake in human MCF7 cells at 5 umol/L after 24 hrs by spectrofluorimetry; format: ADME, cell-based; settings: mcf7, 24 h, 5 µM; how it was run: as §3
# [10] = system: H9c2; assay: Antioxidant activity in rat H9c2 cells assessed as intracellular malonyldialdehyde level at 5 umol/L after 24 hrs by spectrofluorimetry; format: functional, cell-based
# [11] = system: MCF7; assay: Antioxidant activity in human MCF7 cells assessed as intracellular ROS level at 5 umol/L after 24 hrs by DCFDA-AM staining-based spectrofluorimetry; format: functional, cell-based; how it was run: as §4
# [12] = system: MDA-MB-231; assay: Antioxidant activity in human MDA-MB-231 cells assessed as intracellular malonyldialdehyde level at 5 umol/L after 24 hrs by spectrofluorimetry; format: functional, cell-based
# [13] = Cellular uptake in human MCF7 cell nucleus at 5 umol/L after 24 hrs by fluorimetric analysis; format: ADME, cell-based; settings: mcf7, 24 h, 5 µM
# How it was run: (§5)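 Cells incubated 24 h with 5 μmol/L drug. Doxorubicin measured fluorimetrically in nuclear or mitochondrial extracts, in duplicate. Means ± SD, n = 3.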
# [14] = system: MCF7; assay: Antioxidant activity in human MCF7 cells assessed as intracellular malonyldialdehyde level at 5 umol/L after 24 hrs by spectrofluorimetry; format: functional, cell-based
# [15] = system: MDA-MB-231; assay: Drug efflux in human MDA-MB-231 cells at 1 to 100 umol/L incubated for 20 mins prior to compound wash out measured after 10 mins by spectrofluorimetry; format: ADME, cell-based; settings: mda-mb-231, 20 min; how it was run: as §1
# [16] = Cellular uptake in human MDA-MB-231 cell nucleus at 5 umol/L after 24 hrs by fluorimetric analysis; format: ADME, cell-based; settings: mda-mb-231, 24 h, 5 µM; how it was run: as §5
# [17] = system: H9c2; assay: Cytotoxicity against rat H9c2 cells assessed as LDH release at 5 umol/L after 24 hrs; format: cell-based; settings: h9c2, 24 h, 5 µM; how it was run: as §2
# [18] = species: Homo sapiens; assay: Inhibition of human topoisomerase 2 using supercoiled pHOT1 as substrate at 1 to 50 umol/L by agarose gel electrophoresis
# How it was run: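 Purified human topoisomerase II incubated with supercoiled pHOT1 plasmid and drug at 1, 5, 25, 50 μmol/L, using a commercial topoisomerase II drug screening kit. Etoposide at 5, 50, 100 μmol/L served as positive control.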
# [19] = system: MDA-MB-231; assay: Antioxidant activity in human MDA-MB-231 cells assessed as intramitochondrial ROS level at 5 umol/L after 24 hrs by DCFDA-AM staining-based spectrofluorimetry; format: functional, cell-based
# How it was run: (§6)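 Mitochondria freshly isolated from cells grown 24 h with 5 μmol/L compound. DCFDA-AM loading and fluorescence read (ex 490/em 530 nm) as for whole cells, blank subtracted. Values expressed as nmol/mg mitochondrial protein. Measured in duplicate; means ± SD.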
# [20] = system: H9c2; assay: Antioxidant activity in rat H9c2 cells assessed as intramitochondrial ROS level at 5 umol/L after 24 hrs by DCFDA-AM staining-based spectrofluorimetry; format: functional, cell-based; how it was run: as §6
# [21] = system: MCF7; assay: Antioxidant activity in human MCF7 cells assessed as intramitochondrial ROS level at 5 umol/L after 24 hrs by DCFDA-AM staining-based spectrofluorimetry; format: functional, cell-based; how it was run: as §6
# [22] = Cellular uptake in rat H9c2 cell nucleus at 5 umol/L after 24 hrs by fluorimetric analysis; format: ADME, cell-based; settings: h9c2, 24 h, 5 µM; how it was run: as §5
# [23] = Cellular uptake in rat H9c2 cell mitochondria at 5 umol/L after 24 hrs by fluorimetric analysis; format: ADME; settings: h9c2, 24 h, 5 µM; how it was run: as §5
# [24] = Cellular uptake in human MDA-MB-231 cell mitochondria at 5 umol/L after 24 hrs by fluorimetric analysis; format: ADME; settings: mda-mb-231, 24 h, 5 µM; how it was run: as §5
# [25] = Cellular uptake in human MCF7 cell mitochondria at 5 umol/L after 24 hrs by fluorimetric analysis; format: ADME; settings: mcf7, 24 h, 5 µM; how it was run: as §5
SMILES,Km [1],Vmax [1],Km [2],Vmax [2],Activity [3],Drug uptake [4],Activity [5],Drug uptake [6],Activity [7],Activity [8],Drug uptake [9],Activity [10],Activity [11],Activity [12],Drug uptake [13],Activity [14],Km [15],Vmax [15],Drug uptake [16],Activity [17],also measured
COc1cccc2c1C(=O)c1c(O)c3c(c(O)c1C2=O)C[C@@](O)(C(=O)CO)C[C@@H]3O[C@H]1C[C@H](N)[C@H](O)[C@H](C)O1 [DOXORUBICIN],1.96 nmol/mg,11.89 nmol/min/mg,1.88 nmol/mg,18.9 nmol/min/mg,Active,Active,Active,Not Active,inactive,Active,Active,Active,Active,inactive,Active,Active,1.35 nmol/mg,33.11 nmol/min/mg,Active,Toxic,inhibition [18]: Active; Activity [19]: inactive; Activity [20]: Active; Activity [21]: Active
COc1cccc2c1C(=O)c1c(O)c3c(c(O)c1C2=O)C[C@@](O)(C(=O)COC(=O)/C=C/c1ccc(O)c(O)c1)C[C@@H]3O[C@H]1C[C@H](N)[C@H](O)[C@H](C)O1.Cl,–,–,–,–,Active,Active,–,Active,–,inactive,Active,–,–,–,–,–,–,–,–,Toxic,–
COc1cc(/C=C/C(=O)OCC(=O)[C@]2(O)Cc3c(O)c4c(c(O)c3[C@@H](O[C@H]3C[C@H](N)[C@H](O)[C@H](C)O3)C2)C(=O)c2c(OC)cccc2C4=O)ccc1O.Cl,2.01 nmol/mg,11.7 nmol/min/mg,1.83 nmol/mg,11.1 nmol/min/mg,Active,Active,Active,Not Active,inactive,Active,Active,Active,Active,inactive,Active,Active,1.25 nmol/mg,16.53 nmol/min/mg,Active,Toxic,Drug uptake [22]: Active; Drug uptake [23]: Active; inhibition [18]: Active; Activity [19]: inactive; Activity [20]: Active; Activity [21]: Active; Drug uptake [24]: Active; Drug uptake [25]: Active

# Reference: ChEMBL document CHEMBL2424527, “Doxorubicin-antioxidant co-drugs” (Bioorg Med Chem Lett, 2013)
